Bioassay records: PubChem, The Scripps Research Institute Molecular Screening Center
Compounds with a hit are over-represented: about 1.7% of the library has one in this group of screens.
PP1 inh = PP1-alpha phosphatase inhibitors, primary screen, counter-screen for PP5 inhibitor project, biochemical, fluorescence, OMFP substrate, single point; Serine/threonine-protein phosphatase PP1-alpha catalytic subunit (Homo sapiens), P62136; purified PP1alpha; inhibition, % at 6.7 µM; hit rate 0.9% among 320,000; AID 2235, 2010;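 active means inhibition above the mean inhibition of all tested compounds plus 3 SD, computed separately for each screening campaign, cut at about 15% in these data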
EBNA-1 inh = EBNA-1 DNA-binding inhibitors, primary screen, biochemical, fluorescence polarization | inhibition, % at 14.8 µM | hit rate 0.34% among 300,000 | AID 1950, 2009; in the data active means inhibition above about 28%
PP5 primary = PP5 phosphatase inhibitors, primary screen, biochemical, fluorescence. Serine/threonine-protein phosphatase 5 (Homo sapiens), P53041. purified PP5c, OMFP substrate fluorescence. inhibition, % at 6.7 µM. hit rate 0.18% among 320,000;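 active means inhibition above the campaign's mean inhibition across all tested compounds plus 3 SD, cut at about 9.5% in these data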;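 further: 0% = DMSO only and 100% = 100 µM cantharidin control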
Target sequence (P53041 whole entry, looked up): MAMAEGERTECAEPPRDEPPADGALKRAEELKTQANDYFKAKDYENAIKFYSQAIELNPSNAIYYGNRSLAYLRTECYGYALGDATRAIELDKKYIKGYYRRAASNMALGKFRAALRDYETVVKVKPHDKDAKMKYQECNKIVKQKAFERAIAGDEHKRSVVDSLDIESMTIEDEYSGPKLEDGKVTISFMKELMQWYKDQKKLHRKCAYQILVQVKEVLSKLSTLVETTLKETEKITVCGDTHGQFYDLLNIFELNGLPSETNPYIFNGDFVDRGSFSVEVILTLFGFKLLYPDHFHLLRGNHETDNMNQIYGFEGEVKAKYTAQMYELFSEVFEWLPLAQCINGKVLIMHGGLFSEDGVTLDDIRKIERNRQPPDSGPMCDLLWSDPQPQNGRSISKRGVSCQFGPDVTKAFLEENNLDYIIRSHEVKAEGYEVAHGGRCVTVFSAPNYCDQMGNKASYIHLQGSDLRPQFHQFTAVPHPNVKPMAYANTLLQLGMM
ZTA counter = ZTA (EBV) inhibition in EBNA-1 counter-screen. ZTA-DNA binding, fluorescence polarization. inhibition, % at 11 µM. hit rate 0.15% among 320,000. AID 2234; in the data active means inhibition above about 33%
HCV core dimer = inhibitors of HCV core protein dimerization, primary screen, biochemical, TR-FRET, high-throughput. TR-FRET GST/Flag-core106 dimerization, 1536-well. inhibition, % at 5 µM. hit rate 0.33% among 300,000. AID 1899, 2009;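 active means inhibition above the mean of all tested compounds plus 3 SD, set per screening campaign, cut at about 45% in these data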
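Test system: GST/Flag-tagged HCV core106 proteins; Medium: KF-containing HEPES buffer, pH 7.45, DTT, CHAPS, BSA; Times: compound-protein-antibody incubation 4 h at 22.5 °C; Detection: TR-FRET 671 and 617 nm emission; Benchmarks: wells lacking GST-core106 and wells with excess unlabelled core106.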
PP5 conf = PP5 phosphatase inhibitors, confirmation, biochemical, fluorescence, human | shares compounds with PP5 primary | Purified PP5, fluorogenic phosphatase substrate | inhibition, % at 6.7 µM | hit rate 22% among 460 | AID 2331, 2010; in the data active means inhibition above about 9.5%
PP1 inh counter = PP1 phosphatase inhibitors, counter-screen for PP5 inhibitor project, biochemical, fluorescence, triplicate; PP1 enzyme, fluorescent phosphatase substrate; inhibition, % at 6.7 µM; shares compounds with PP5 primary; hit rate 4% among 460; in the data active means inhibition above about 16%
Starred values were filed as active, the others as inactive; . = not tested or not shown.

SMILES	PP1 inh	EBNA-1 inh	PP5 primary	ZTA counter	HCV core dimer	PP5 conf	PP1 inh counter
Cc1cc(C(=O)CSc2nc3ccccc3c(=O)[nH]2)c(C)n1CC1CCCO1 (stereo not given)	0	0	15*	0	5	-4	-2
CCOc1cc(/C=C2\C(=O)N(c3ccc(C(N)=O)cc3)N=C2C)ccc1OC(=O)c1cccs1	0	5	12*	-14	28	6	7
COc1ccc(-c2csc(NC(=O)c3ccccc3S(C)(=O)=O)n2)cc1	-20	0	11*	10	2	-1	0
CCCCCCOc1ccc(C(=O)n2cnc(N)n2)cc1	7	-11	12*	-12	-2	3	7
O=C(Nc1ccccc1)N1CCCC(c2nc(-c3cccs3)no2)C1 (stereo not given)	3	1	1	-4	-5	.	.
O=C(NNC(=O)c1ccc[nH]1)Nc1cc(Cl)cc(Cl)c1	8	-9	16*	-8	-1	-3	-8
O=C(Cc1ccccc1)c1c[nH]c(C(=O)NCCCn2ccnc2)c1	-4	-13	0	-5	1	.	.
Cc1cc(C(=O)COC(=O)CCc2nc3ccccc3c(=O)[nH]2)c(C)n1CC1CCCO1 (stereo not given)	-2	-4	0	-27	0	.	.
O=C1C=C(c2cccc(CO)c2)C[C@@H](c2ccc(Cl)cc2)C1	-1	.	2	-1	.	.	.
COc1ccc(OCc2cc(C(=O)N3C[C@H]4CC[C@H]3C4)no2)c(Cl)c1	-5	-11	4	-10	-1	.	.
O=C(CS(=O)(=O)c1ccc(Cl)c(Cl)c1)Nc1ccccc1Cl	1	10	11*	1	-3	-4	-3
COc1ccc(S(=O)(=O)Nc2c(C)cc(C)cc2C)c2cccnc12	2	-20	3	-12	2	.	.
COc1ccccc1CCC(=O)NNC(=O)c1ccccc1	-2	-11	2	-8	5	.	.
NC(=O)CSc1nc(-c2ccccc2Cl)ns1	7	0	0	5	-2	.	.
O=C(O)[C@@H](O)[C@H](O)C(=O)O	2	-3	11*	-9	-3	7	0
COCCN1C=C2C(=O)C(C)(OC(=O)CCC(=O)OC)C(=O)C=C2C=C1C1CC1 (stereo not given)	7	2	17*	12	-13	43*	17*
Cc1cccc2c1NC(=O)C2(c1ccc(O)cc1)c1ccc(O)cc1	5	15	3	21	3	.	.
CCOC(=O)c1c(NC(=O)C2C3CCC(O3)C2C(=O)O)sc(C)c1-c1ccc(F)cc1 (stereo not given)	4	-3	13*	-11	8	1	4
O=c1c2ccc(Cl)cc2[nH]c(=S)n1Cc1cccnc1	-3	-2	11*	-9	-1	-4	-3
CC(=O)N1CCN(Cc2nc3cc(NC(=O)COc4cccc(C)c4)ccc3n2C)CC1	-3	6	-3	-9	-16	.	.
CC(=O)Nc1ccc(S(=O)(=O)Nc2nc3ccccc3nc2Nc2ccc(S(N)(=O)=O)cc2)cc1	2	-10	3	-4	-14	.	.
O=C(NCCCc1ccccc1)c1ccc(CS(=O)Cc2ccc(Cl)cc2)o1 (stereo not given)	4	0	2	0	-3	.	.
Cc1cccc(N/C(N)=N/c2nc3c(c(=O)[nH]2)CCCC3)c1	-1	-15	13*	5	8	-8	-6
COc1cc(OC)c(C2C(C(=O)Nc3ccccc3)=C(C)Nc3ncnn32)cc1OC (stereo not given)	-7	-2	0	-1	2	.	.
O=C(Cn1c(NCCO)nc2ccccc21)NCCc1ccccc1	2	-4	3	-3	-2	.	.
SMILES	PP1 inh	EBNA-1 inh	PP5 primary	ZTA counter	HCV core dimer	PP5 conf	PP1 inh counter
Nc1ncc(Br)cc1S(=O)(=O)Nc1cc(C(F)(F)F)cc(C(F)(F)F)c1	8	-14	9.6*	1	-2	5	12
CCOC(=O)c1c(-c2ccc(C)c(C)c2)csc1NC(=O)C1CC=CCC1C(=O)O (stereo not given)	10	-13	5	9	23	.	.
COc1cc(OC)cc(C(=O)N[C@H](C(=O)Nc2nc3ccc(S(C)(=O)=O)cc3s2)C(C)C)c1	-3	-10	1	13	6	.	.
CCOc1ccc(-c2n[nH]c(C)c2Oc2ccccc2OC)c(O)c1	4	-16	11*	0	5	6	4
CCOC(=O)c1c(NC(=O)C2C3CCC(O3)C2C(=O)O)sc2c1CCC(CC)C2 (stereo not given)	8	-6	14*	9	11	2	4
COc1ccc(S(=O)(=O)CC(=O)Nc2ccccc2Cl)cc1	-3	-7	3	5	-2	.	.
CCN(CC)CCN(Cc1cc2cc3c(cc2[nH]c1=O)OCO3)C(=S)NCCCOC	1	-2	12*	-12	1	-5	-4
Cc1ccc(NC(=O)Cc2ccccc2F)cc1S(=O)(=O)N1CCCCCC1	4	.	5	-5	.	.	.
COc1ccc(C(=O)Nc2ccc(S(=O)(=O)N3CCCCC3C)cc2)c(OC)c1OC (stereo not given)	0	0	11*	-1	11	1	2
O=C(CCC(=O)N1CCOCC1)Nc1nnc(C2CCCCC2)s1	-3	-10	12*	-10	-3	-5	-4
O=[N+]([O-])c1cc(/C=N/O)ccc1Sc1ccccc1	2	-26	10*	-7	1	2	2
NS(=O)(=O)c1ccc(Nc2nc3ccccc3nc2NS(=O)(=O)c2cccc([N+](=O)[O-])c2)cc1	7	0	11*	-8	10	6	14
COc1ccc2nc(C(F)(F)C(F)(F)F)c(C#N)c(N)c2c1	6	-9	9.8*	-10	-6	9	7
O=C(Cn1c(NCCO)nc2ccccc21)c1ccco1	-5	-6	10*	-10	0	-5	-4
O=C(CN1C(=O)c2ccccc2C1=O)Nc1cccc(S(=O)(=O)Nc2ccccc2Cl)c1	-4	-2	12*	19	3	-1	1
CC(C)C[C@H]1CN=C(Nc2ccccc2)N1CCCCc1ccccc1	4	7	46*	-4	-7	-4	-7
CCn1c(CN2CCN(c3cccc(C)c3C)CC2)n[nH]c1=S	1	-2	3	-13	8	.	.
N/C(=N\c1nc2c(c(=O)[nH]1)CCC2)Nc1cccc(Cl)c1	2	8	0	-10	-6	.	.
